According to ChEMBL document CHEMBL1123146, “Design, synthesis, and evaluation of omega-iodovinyl- and omega-iodoalkyl-substituted methyl-branched long-chain fatty acids” (J Med Chem, 1985):

Tests used:
Rattus norvegicus [1] = assay: Distribution of radioactivity was measured in liver tissue of unfasted Fischer 344 rats administered intravenously after 15 minutes (radiolabeled with [125I]-; type: ADME, organism-based; conditions: in vivo, iv, 0.25 h
Method in brief: (§1)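 Female Fischer 344 rats, 10–12 weeks old (170–200 g), with food and water ad libitum, five per time point. The radioiodinated fatty acid was dissolved in ethanol, added to 6% BSA at ~40 °C (final 10% ethanol), filtered, and injected into a lateral tail vein (0.5 mL) under ether anesthesia. Blood was taken by cardiac puncture; organs were rinsed, blotted, weighed and gamma-counted against injectate standards. Output is % injected dose/g.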

Rattus norvegicus [2] = assay: Distribution of radioactivity was measured in liver tissue of unfasted Fischer 344 rats administered intravenously after 5 minutes (radiolabeled with [125I]-; type: ADME, organism-based; conditions: in vivo, iv; method in brief: as §1
Rattus norvegicus [3] = assay: Mean heart/blood tissue of unfasted Fischer 344 rats administered intravenous after 2 minutes (radiolabeled with [125I]-; type: ADME, organism-based; conditions: in vivo
Method in brief: (§2)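 Female Fischer 344 rats (10-12 weeks, 170-200 g), fed ad libitum before and during the experiment, five per time point. The radioiodinated fatty acid was dissolved in 0.5 mL absolute ethanol, added dropwise to stirred 6% BSA at ~40 °C (final ethanol 10%), filtered at 0.22 µm, and injected in 0.5 mL into a lateral tail vein under ether anesthesia.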

Rattus norvegicus [4] = assay: Distribution of radioactivity was measured in heart tissue of unfasted Fischer 344 rats administered intravenously after 2 minutes (radiolabeled with [125I]-; type: ADME, organism-based; conditions: in vivo, iv; method in brief: as §1
Rattus norvegicus [5] = assay: Distribution of radioactivity was measured in lung tissue of unfasted Fischer 344 rats administered intravenously after 5 minutes (radiolabeled with [125I]-; type: ADME, organism-based; conditions: in vivo, iv; method in brief: as §1
Rattus norvegicus [6] = assay: Mean heart/blood tissue of unfasted Fischer 344 rats administered intravenous after 30 minutes (radiolabeled with [125I]-; type: ADME, organism-based; conditions: in vivo, 0.5 h; method in brief: as §2
Rattus norvegicus [7] = assay: Distribution of radioactivity was measured in thyroid tissue of unfasted Fischer 344 rats administered intravenously after 2 minutes (radiolabeled with [125I]-; type: ADME, organism-based, Thyroid gland; conditions: in vivo, iv; method in brief: as §1
Rattus norvegicus [8] = assay: Distribution of radioactivity was measured in blood tissue of unfasted Fischer 344 rats administered intravenously after 15 minutes (radiolabeled with [125I]-; type: ADME, organism-based; conditions: in vivo, iv, 0.25 h; method in brief: as §1
Rattus norvegicus [9] = assay: Distribution of radioactivity was measured in blood tissue of unfasted Fischer 344 rats administered intravenously after 60 minutes (radiolabeled with [125I]-; type: ADME, organism-based; conditions: in vivo, iv, 1 h; method in brief: as §1
Rattus norvegicus [10] = assay: Distribution of radioactivity was measured in liver tissue of unfasted Fischer 344 rats administered intravenously after 60 minutes (radiolabeled with [125I]-; type: ADME, organism-based; conditions: in vivo, iv, 1 h; method in brief: as §1
Rattus norvegicus [11] = assay: Mean heart/blood tissue of unfasted Fischer 344 rats administered intravenous after 5 minutes (radiolabeled with [125I]-; type: ADME, organism-based; conditions: in vivo; method in brief: as §2
Rattus norvegicus [12] = assay: Distribution of radioactivity was measured in blood tissue of unfasted Fischer 344 rats administered intravenously after 30 minutes (radiolabeled with [125I]-; type: ADME, organism-based; conditions: in vivo, iv, 0.5 h; method in brief: as §1
Rattus norvegicus [13] = assay: Distribution of radioactivity was measured in blood tissue of unfasted Fischer 344 rats administered intravenously after 5 minutes (radiolabeled with [125I]-; type: ADME, organism-based; conditions: in vivo, iv; method in brief: as §1
Rattus norvegicus [14] = assay: Distribution of radioactivity was measured in liver tissue of unfasted Fischer 344 rats administered intravenously after 30 minutes (radiolabeled with [125I]-; type: ADME, organism-based; conditions: in vivo, iv, 0.5 h; method in brief: as §1
Rattus norvegicus [15] = assay: Distribution of radioactivity was measured in kidney tissue of unfasted Fischer 344 rats administered intravenously after 30 minutes (radiolabeled with [125I]-; type: ADME, organism-based; conditions: in vivo, iv, 0.5 h; method in brief: as §1
Rattus norvegicus [16] = assay: Distribution of radioactivity was measured in heart tissue of unfasted Fischer 344 rats administered intravenously after 15 minutes (radiolabeled with [125I]-; type: ADME, organism-based; conditions: in vivo, iv, 0.25 h; method in brief: as §1
Rattus norvegicus [17] = assay: Distribution of radioactivity was measured in kidney tissue of unfasted Fischer 344 rats administered intravenously after 5 minutes (radiolabeled with [125I]-; type: ADME, organism-based; conditions: in vivo, iv; method in brief: as §1
Rattus norvegicus [18] = assay: Distribution of radioactivity was measured in thyroid tissue of unfasted Fischer 344 rats administered intravenously after 5 minutes (radiolabeled with [125I]-; type: ADME, organism-based, Thyroid gland; conditions: in vivo, iv; method in brief: as §1
Rattus norvegicus [19] = assay: Mean heart/blood tissue of unfasted Fischer 344 rats administered intravenous after 15 minutes (radiolabeled with [125I]-; type: ADME, organism-based; conditions: in vivo, 0.25 h; method in brief: as §2
Rattus norvegicus [20] = assay: Distribution of radioactivity was measured in blood tissue of unfasted Fischer 344 rats administered intravenously after 2 minutes (radiolabeled with [125I]-; type: ADME, organism-based; conditions: in vivo, iv; method in brief: as §1
Rattus norvegicus [21] = assay: Distribution of radioactivity was measured in thyroid tissue of unfasted Fischer 344 rats administered intravenously after 30 minutes (radiolabeled with [125I]-; type: ADME, organism-based, Thyroid gland; conditions: in vivo, iv, 0.5 h; method in brief: as §1
Rattus norvegicus [22] = assay: Distribution of radioactivity was measured in heart tissue of unfasted Fischer 344 rats administered intravenously after 60 minutes (radiolabeled with [125I]-; type: ADME, organism-based; conditions: in vivo, iv, 1 h; method in brief: as §1
Rattus norvegicus [23] = assay: Distribution of radioactivity was measured in kidney tissue of unfasted Fischer 344 rats administered intravenously after 2 minutes (radiolabeled with [125I]-; type: ADME, organism-based; conditions: in vivo, iv; method in brief: as §1
Rattus norvegicus [24] = assay: Distribution of radioactivity was measured in liver tissue of unfasted Fischer 344 rats administered intravenously after 2 minutes (radiolabeled with [125I]-; type: ADME, organism-based; conditions: in vivo, iv; method in brief: as §1
Rattus norvegicus [25] = assay: Distribution of radioactivity was measured in kidney tissue of unfasted Fischer 344 rats administered intravenously after 15 minutes (radiolabeled with [125I]-; type: ADME, organism-based; conditions: in vivo, iv, 0.25 h; method in brief: as §1
Rattus norvegicus [26] = assay: Distribution of radioactivity was measured in kidney tissue of unfasted Fischer 344 rats administered intravenously after 60 minutes (radiolabeled with [125I]-; type: ADME, organism-based; conditions: in vivo, iv, 1 h; method in brief: as §1
Rattus norvegicus [27] = organism: Rattus norvegicus; assay: Specific activity was determined with radioiodinated iodine-123; type: functional
Rattus norvegicus [28] = assay: Distribution of radioactivity was measured in lung tissue of unfasted Fischer 344 rats administered intravenously after 30 minutes (radiolabeled with [125I]-; type: ADME, organism-based; conditions: in vivo, iv, 0.5 h; method in brief: as §1
Rattus norvegicus [29] = assay: Mean heart/blood tissue of unfasted Fischer 344 rats administered intravenous after 60 minutes (radiolabeled with [125I]-; type: ADME, organism-based; conditions: other tissue, 1 h; method in brief: as §2
Rattus norvegicus [30] = assay: Distribution of radioactivity was measured in lung tissue of unfasted Fischer 344 rats administered intravenously after 2 minutes (radiolabeled with [125I]-; type: ADME, organism-based; conditions: in vivo, iv; method in brief: as §1
Rattus norvegicus [31] = assay: Distribution of radioactivity was measured in lung tissue of unfasted Fischer 344 rats administered intravenously after 15 minutes (radiolabeled with [125I]-; type: ADME, organism-based; conditions: in vivo, iv, 0.25 h; method in brief: as §1
Rattus norvegicus [32] = assay: Distribution of radioactivity was measured in heart tissue of unfasted Fischer 344 rats administered intravenously after 5 minutes (radiolabeled with [125I]-; type: ADME, organism-based; conditions: in vivo, iv; method in brief: as §1
Rattus norvegicus [33] = assay: Distribution of radioactivity was measured in thyroid tissue of unfasted Fischer 344 rats administered intravenously after 60 minutes (radiolabeled with [125I]-; type: ADME, organism-based, Thyroid gland; conditions: in vivo, iv, 1 h; method in brief: as §2
Rattus norvegicus [34] = organism: Rattus norvegicus; assay: Specific activity was determined with radioiodinated iodine-125; type: functional
Rattus norvegicus [35] = assay: Distribution of radioactivity was measured in lung tissue of unfasted Fischer 344 rats administered intravenously after 60 minutes (radiolabeled with [125I]-; type: ADME, organism-based; conditions: in vivo, iv, 1 h; method in brief: as §1
Rattus norvegicus [36] = assay: Distribution of radioactivity was measured in thyroid tissue of unfasted Fischer 344 rats administered intravenously after 15 minutes (radiolabeled with [125I]-; type: ADME, organism-based, Thyroid gland; conditions: in vivo, iv, 0.25 h; method in brief: as §1
Rattus norvegicus [37] = assay: Distribution of radioactivity was measured in heart tissue of unfasted Fischer 344 rats administered intravenously after 30 minutes (radiolabeled with [125I]-; type: ADME, organism-based; conditions: in vivo, iv, 0.5 h; method in brief: as §1

| SMILES | Distribution (Rattus norvegicus [1]) [%] | Distribution (Rattus norvegicus [2]) [%] | Distribution (Rattus norvegicus [3]) [%] | Distribution (Rattus norvegicus [4]) [%] | Distribution (Rattus norvegicus [5]) [%] | Distribution (Rattus norvegicus [6]) [%] | Distribution (Rattus norvegicus [7]) [%] | Distribution (Rattus norvegicus [8]) [%] | Distribution (Rattus norvegicus [9]) [%] | Distribution (Rattus norvegicus [10]) [%] | Distribution (Rattus norvegicus [11]) [%] | Distribution (Rattus norvegicus [12]) [%] | Distribution (Rattus norvegicus [13]) [%] | Distribution (Rattus norvegicus [14]) [%] | Distribution (Rattus norvegicus [15]) [%] | Distribution (Rattus norvegicus [16]) [%] | Distribution (Rattus norvegicus [17]) [%] | Distribution (Rattus norvegicus [18]) [%] | Distribution (Rattus norvegicus [19]) [%] | Distribution (Rattus norvegicus [20]) [%] | other results |
| --- | --- | --- | --- | --- | --- | --- | --- | --- | --- | --- | --- | --- | --- | --- | --- | --- | --- | --- | --- | --- | --- |
| CC(CCCCCCCCCCCCCC/C=C/I)CC(=O)O (centres undefined) | 8.44 | 7.81 | 3.7 | 3.93 | 1.18 | 6.9 | 7.21 | 0.41 | 0.37 | 4.73 | 5.6 | 0.59 | 0.67 | 5.97 | 0.71 | 3.47 | 0.92 | 9.49 | 7.4 | 1.05 | Distribution (Rattus norvegicus [21]): 29.4%; Distribution (Rattus norvegicus [22]): 3.08%; Distribution (Rattus norvegicus [23]): 0.95%; Distribution (Rattus norvegicus [24]): 8.32%; Distribution (Rattus norvegicus [25]): 0.66%; Distribution (Rattus norvegicus [26]): 0.67%; Specific activity (Rattus norvegicus [27]): 4.98 Ci mM-1; Distribution (Rattus norvegicus [28]): 0.89%; Distribution (Rattus norvegicus [29]): 8.3%; Distribution (Rattus norvegicus [30]): 1.42%; Distribution (Rattus norvegicus [31]): 0.83%; Distribution (Rattus norvegicus [32]): 3.74%; Distribution (Rattus norvegicus [33]): 65.4%; Specific activity (Rattus norvegicus [34]): 7.08 Ci mM-1; Distribution (Rattus norvegicus [35]): 0.73%; Distribution (Rattus norvegicus [36]): 16.9%; Distribution (Rattus norvegicus [37]): 4.12% |
| O=C(O)CCCCCCCCCCCCCCCC/C=C/I | 5.88 | 6.45 | 9.9 | 4.44 | 0.97 | 7.4 | 7.91 | 0.35 | 0.31 | 3.79 | 12.4 | 0.51 | 0.3 | 5.72 | 0.76 | 3 | 0.82 | 8.73 | 8.6 | 0.45 | Distribution (Rattus norvegicus [21]): 21.9%; Distribution (Rattus norvegicus [22]): 3.4%; Distribution (Rattus norvegicus [23]): 0.85%; Distribution (Rattus norvegicus [24]): 6.91%; Distribution (Rattus norvegicus [25]): 0.73%; Distribution (Rattus norvegicus [26]): 0.67%; Specific activity (Rattus norvegicus [27]): 2.21 Ci mM-1; Distribution (Rattus norvegicus [28]): 1%; Distribution (Rattus norvegicus [29]): 10.9%; Distribution (Rattus norvegicus [30]): 1.16%; Distribution (Rattus norvegicus [31]): 0.92%; Distribution (Rattus norvegicus [32]): 3.72%; Distribution (Rattus norvegicus [33]): 43.5%; Specific activity (Rattus norvegicus [34]): 1.77 Ci mM-1; Distribution (Rattus norvegicus [35]): 0.86%; Distribution (Rattus norvegicus [36]): 15.7%; Distribution (Rattus norvegicus [37]): 3.79% |
